# Screens deposited in PubChem BioAssay by The Scripps Research Institute Molecular Screening Center.
# Only some compounds are listed: those with a hit (about 1.3% of all), similar ones and a draw of the others.
# NR2E3 ag-1 – agonists of human NR2E3 nuclear receptor | Q9Y5X4 | CHO-S Gal4-NCOR/VP16-NR2E3 two-hybrid, luciferase | inhibition of corepressor binding, % at 3.98 µM | 360,000 tested, 0.35% active;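 active means inhibition above the mean of all tested compounds plus 3 SD, cut at about 70% in these data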;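 further: 0% = DMSO with NR2E3 transfected cells and 100% = cells lacking NR2E3 construct; higher means lower luciferase signal from less NR2E3 corepressor binding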
# Target sequence (Q9Y5X4 whole entry, looked up, the tested form may be a part): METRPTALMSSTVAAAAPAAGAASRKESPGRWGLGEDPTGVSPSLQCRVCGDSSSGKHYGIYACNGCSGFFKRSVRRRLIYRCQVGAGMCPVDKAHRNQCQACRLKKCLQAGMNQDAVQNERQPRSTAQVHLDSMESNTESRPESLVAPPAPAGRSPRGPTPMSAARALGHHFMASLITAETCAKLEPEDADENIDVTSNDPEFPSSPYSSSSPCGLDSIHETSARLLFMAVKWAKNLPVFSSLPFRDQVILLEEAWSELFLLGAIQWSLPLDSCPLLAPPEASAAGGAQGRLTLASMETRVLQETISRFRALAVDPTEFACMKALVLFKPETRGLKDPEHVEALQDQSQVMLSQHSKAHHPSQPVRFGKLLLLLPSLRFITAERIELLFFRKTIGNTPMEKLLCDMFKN
# PP5 primary – PP5 (human) phosphatase inhibition; P53041; purified PP5c, OMFP substrate fluorescence; inhibition, % at 6.7 µM; 320,000 tested, 0.18% active; AID 1987;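 active means inhibition above the campaign's mean inhibition across all tested compounds plus 3 SD, cut at about 9.5% in these data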;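 further: 0% = DMSO only and 100% = 100 µM cantharidin control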
# NR2E3 ag-2 – NR2E3 (human) agonism; Q9Y5X4; GST-NR2E3/biotin-RetCOR TR-FRET, 1536-well; inhibition of corepressor binding, % at 4.78 µM; 320,000 tested, 0.12% active; AID 2300;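 active means percent inhibition above the cutoff of mean plus 3 SD of all tested compounds, set per screening campaign, cut at about 20% in these data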;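 further: 0% = DMSO wells and 100% = biotin wells as full block of FRET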
#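 Test system – NR2E3–RetCOR corepressor complex · Quantity – NR2E3 fusion 1.35 nM · Buffer or medium – Tris pH 7.5 · Incubation – Compound–protein incubation for 5 h at 4 °C · Technique – TR-FRET, Eu(K)-anti-GST donor, streptavidin-D2 acceptor, ex 340, em 617/671 nm · Evaluation – percent inhibition of 671/617 nm emission ratio versus biotin and DMSO controls · Plate – 1536-well format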
# PP1 counter – blocks human PP1-alpha phosphatase, a PP5 counter-screen. purified PP1alpha, OMFP fluorescence. AID 2235. P62136. inhibition, % at 6.7 µM. 320,000 tested, 0.9% active;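 active means inhibition above the mean inhibition of all tested compounds plus 3 SD, computed separately for each screening campaign, cut at about 15% in these data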
# PP1 inh confirm – human PP1 phosphatase inhibition, confirmation; shares compounds with PP1 counter; inhibition, % at 6.7 µM; purified PP1alpha, OMFP substrate fluorescence; 1,900 tested, 52% active; AID 2358;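 active means mean PP1 inhibition above a set limit taken from the earlier primary screen, cut at about 15% in these data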
# PP5 inh counter – counter-screen for PP1 inhibitors: human PP5 phosphatase inhibition; 1,900 tested, 4% active; inhibition, % at 6.7 µM; shares compounds with PP1 counter; AID 2360; purified PP5c, OMFP fluorescence;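 active means mean PP5 inhibition over triplicate wells above about 9.5% taken from the earlier PP1 screen, limit read from the data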
# NR2E3 ag confirm – NR2E3 agonism confirmed in two-hybrid assay; shares compounds with NR2E3 ag-1; AID 624378; 2,300 tested, 51% active; CHO-S mammalian two-hybrid NR2E3-NCOR, luciferase luminescence; inhibition, % at 3.98 µM;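 active means average inhibition above a cutoff equal to the mean inhibition of all tested compounds plus one SD, cut at about 70% in these data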;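 further: 0% = DMSO in NR2E3 cells and 100% = DMSO in cells lacking NR2E3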
# GAL4-VP16 luc – counter-screen for NR2E3 agonists: GAL4-VP16 reporter inhibitors | inhibition, % at 3.98 µM | shares compounds with NR2E3 ag-1 | 2,300 tested, 29% active | CHO-S GAL4-VP16 luciferase reporter, luminescence;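 active means mean inhibition above a cutoff equal to the average over all tested compounds plus one standard deviation, cut at about 70% in these data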;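 further: luciferase from a UAS reporter driven by GAL4-VP16 transactivation; 0% = DMSO with VP16-transfected cells and 100% = DMSO with cells lacking VP16; higher means less reporter light so more repression of VP16 activity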
# * = called active by the depositor; x = no result shown.
SMILES,NR2E3 ag-1,PP5 primary,NR2E3 ag-2,PP1 counter,PP1 inh confirm,PP5 inh counter,others
CC(c1ccccc1)c1nnc(N)s1 (centres undefined),59,1,3,1,x,x,NR2E3 ag confirm=10;GAL4-VP16 luc=9
COC(=O)CCC(=O)OC1(C)C(=O)C2=CN(c3ccc(OC)cc3)C(c3ccc(OC)cc3)=CC2=C(Br)C1=O (centres undefined),-2,4,2,20*,16*,20*,
COc1ccc2cc(/C(C)=N/NC(=O)c3cc(C)oc3C)ccc2c1,-62,x,x,x,x,x,
Cc1cc(N2C(=O)C(O)=C(C(=O)c3cc4ccccc4o3)C2c2ccc(OC(C)C)cc2)no1 (centres undefined),-55,0,11,23*,34*,-2,
C#CC1CCCCC1NC(=O)Nc1cnccc1C(F)(F)F (centres undefined),-2,-2,2,-1,x,x,
Cc1ccc(-n2sc3cc(F)ccc3c2=O)c(C)c1,54,x,x,x,x,x,NR2E3 ag confirm=-2;GAL4-VP16 luc=-2
Cc1nn(-c2ccccc2)c2sc(C(=O)NNC(=O)COc3ccccc3)cc12,-19,1,0,23*,22*,0,
COc1ccc(-n2ncc3c(N4CCC(C)CC4)ncnc32)cc1,-86,4,0,-1,x,x,
COc1ccc(NC(=O)c2cc(C3CCCCN3S(=O)(=O)Cc3ccccc3)on2)cn1 (centres undefined),-72,x,x,x,x,x,
O=C1c2cccc3cccc(c23)C(=O)N1CC1CCN(CC(O)COc2ccc3ccccc3c2)CC1 (centres undefined),51,0,-8,34*,0,1,NR2E3 ag confirm=17;GAL4-VP16 luc=18
CSc1ccc(C(=O)NC2CCSc3ccccc32)cc1 (centres undefined),-4,1,5,6,x,x,
COC(=O)N/N=C/c1cc(N=Nc2ccccc2Cl)ccc1O,-97,0,2,19*,25*,1,
Cc1cn([C@H]2C[C@H](O)[C@@H](CCC(=O)NCCc3cnc[nH]3)O2)c(=O)[nH]c1=O,-7,x,x,x,x,x,
Brc1ccc(N/N=C(/N=Nc2nn[nH]n2)c2ccccc2)cc1,72*,6,0,19*,24*,7,NR2E3 ag confirm=94*;GAL4-VP16 luc=35
CC(=O)Nc1cccc(-c2ccnc3c2CC(C)(C(=O)NCC2CC2)O3)c1 (centres undefined),-17,x,x,x,x,x,
COc1ccc(/C=N/Nc2cc(C)nc(-n3nc(C)cc3C)n2)c(OC)c1,65,2,2,37*,48*,1,NR2E3 ag confirm=8;GAL4-VP16 luc=5
CC(C)C(NC(=O)c1ccc(Cl)cc1Cl)C(=O)N1CCN(S(=O)(=O)c2ccccc2)CC1 (centres undefined),-12,x,x,x,x,x,
c1cncc(CNc2ncnc3sccc23)c1,3,0,0,-5,x,x,
Fc1ccc(Nc2nc(NCc3ccccc3)nc3ccsc23)cc1,55,x,x,x,x,x,NR2E3 ag confirm=59;GAL4-VP16 luc=41
Cc1ccn2c(Nc3ccccc3)c(-c3ccccn3)nc2c1,68,2,-2,31*,33*,-1,NR2E3 ag confirm=91*;GAL4-VP16 luc=64
COc1ccc2cc3c(N)nn(C(=O)Cc4c[nH]c5ccccc45)c3nc2c1,10,5,7,19*,17*,4,
CCCC(=O)N1CCN(c2ccc(NC(=O)c3ccc([N+](=O)[O-])o3)cc2)CC1,51,x,x,x,x,x,NR2E3 ag confirm=14;GAL4-VP16 luc=12
COc1ccc2c(CC(=O)Nc3nc(C)cs3)coc2c1,-38,-1,1,-2,x,x,
Cc1cc(N/N=C/c2ccc(F)cc2)nc(-n2nc(C)cc2C)n1,94*,3,-1,27*,36*,-1,NR2E3 ag confirm=3;GAL4-VP16 luc=25
COc1cccc(/C=N/Nc2nc(Nc3ccccc3)nc(-n3nc(C)cc3C)n2)c1O,95*,11*,3,35*,36*,3,NR2E3 ag confirm=3;GAL4-VP16 luc=-22
SMILES,NR2E3 ag-1,PP5 primary,NR2E3 ag-2,PP1 counter,PP1 inh confirm,PP5 inh counter,others
Cc1ccc(NC(=O)CCNC(=O)N2CC(=O)Nc3ccccc32)cc1Cl,-2,x,x,x,x,x,
Cc1nnc(N/N=C/c2ccc(Br)cc2)n1N,57,2,1,-5,x,x,NR2E3 ag confirm=-7;GAL4-VP16 luc=6
CCCCCCCCCCOC(=O)Cn1c(COc2ccccc2OC)[n+](C)c2ccccc21,48,1,0,34*,1,2,NR2E3 ag confirm=95*;GAL4-VP16 luc=69
O=c1c2ccccc2c(C=Nc2cccc(S(=O)(=O)NC3=NCCCCC3)c2)c(O)n1Cc1ccccc1,-18,-1,0,19*,7,-2,
CCC(=O)Nc1nnc(/C=C/c2ccc(OC)cc2)s1,-64,3,-3,22*,4,-1,
CN(C)c1ccc(N=Nc2ccc(S(N)(=O)=O)cc2)cc1,-132,4,3,20*,13,-4,
Cc1ccc2nc(-c3ccccn3)c(Nc3ccccc3C)n2c1,94*,4,-5,30*,42*,5,NR2E3 ag confirm=34;GAL4-VP16 luc=-39
CCCOc1ccc(N)cc1N,-11,11*,4,16*,-3,24*,
CCc1ccc([C@@H]2CC=C(C(=O)O)[C@H](c3ccc(Cl)cc3)N2S(=O)(=O)c2ccc(C)cc2)cc1,76*,3,4,19*,12,0,NR2E3 ag confirm=56;GAL4-VP16 luc=40
CCCCCOc1ccc(C2C(C(=O)c3ccc(C)o3)=C(O)C(=O)N2c2cc(C)on2)cc1 (centres undefined),18,1,6,24*,32*,0,
CCOC(=O)N1CCN(Cc2nc(N)nc(Nc3ccc(Oc4ccccc4)cc3)n2)CC1,-15,2,-2,23*,4,-1,
O=C(c1cc(COc2ccc(F)cc2Cl)on1)N1CCN(C2CCCCC2)C(=O)C1,57,0,-1,0,x,x,NR2E3 ag confirm=16;GAL4-VP16 luc=24
N#CC1CCN(C(=O)c2ccc3c(Cl)c4c(nc3c2)CCCC4)CC1,-8,2,-3,23*,-1,-4,
O=C1/C(=C/c2ccccc2Cl)SC(=S)N1CCCC(=O)N(CCO)c1ccccc1,-15,1,1,18*,15,5,
Cc1ccc(NC(=O)CN2C(=O)S/C(=C\c3ccc(OCC(=O)O)c(Br)c3)C2=O)cc1,-33,1,0,3,x,x,
COc1ccc(C(=O)NCc2ccc(-c3nc4ccccc4s3)cc2)cc1,-66,0,-1,20*,25*,-2,
Cc1nc(-c2ccccn2)nc(N(C)c2ccccc2)c1Cl,105*,1,0,27*,23*,-4,NR2E3 ag confirm=39;GAL4-VP16 luc=17
Cc1cc(N/N=C/c2ccc(Cl)cc2)nc(NCc2ccccc2)n1,-41,6,-3,19*,2,-1,
CCCC(=O)NC(c1ccc(Cl)cc1Cl)c1ccc2cccnc2c1O (centres undefined),-24,2,3,26*,21*,-4,
COc1ccc(NC(=O)Nc2ccc(Cc3ccncc3)cc2)c(OC)c1,51,3,1,-3,x,x,NR2E3 ag confirm=29;GAL4-VP16 luc=15
